Data set [1] can be described thus: Cytotoxicity in mouse parental BA/F3 cells incubated for 72 hrs by MTS assay. The data set is classed as cell-based, BaF3.
The nature of data set [2]: Efflux ratio in human Caco2 cells at 10 uM at pH 6.5. The conditions noted are these: Caco-2, pH 6.5. (Caco-2 cells form a polarised layer with tight junctions and transporters.)
Data set [3] is described as follows: Protein binding in rat plasma assessed as unbound fraction level. The class given is ADME, cell-free.
A short description of data set [4]: Protein binding in dog plasma assessed as unbound fraction level. The class given is ADME, cell-free, Canis lupus familiaris.
A short description of data set [5]: Protein binding in human plasma assessed as unbound fraction level. The data set is classed as ADME, cell-free.
Data set [6] in a line: Intrinsic clearance in dog hepatocytes assessed per million cells. The data set is classed as ADME, cell-based, Canis lupus familiaris, Hepatocyte. The conditions noted are these: read-out: CLH.
A short description of data set [7]: Intrinsic clearance in human hepatocytes assessed per million cells. The data set is classed as ADME, cell-based, Hepatocyte. The following applies: read-out: CLH.
The nature of data set [8]: Volume of distribution at steady state in CD1 mouse at 10 umol/kg, iv. The class given is ADME, organism-based. The conditions noted are these: in vivo, read-out: Vdss. The method, boiled down: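 PK in CD1 mice given an iv dose of 10 μMol/kg, alongside a separate oral dose of 21 μMol/kg. Clearance, Vdss, half-life and oral bioavailability were derived from these profiles.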

Data set [9] in a line: Half life in CD1 mouse at 21 umol/kg, po. The class given is ADME, organism-based. The conditions noted are these: in vivo. The gist of the method: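 PK was run in CD1 mice with an iv dose of 10 μMol/kg and an oral dose of 21 μMol/kg. Cl, Vdss, t1/2 and F% were derived.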
Data set [10] can be described thus: Clearance in Han Wistar rat at 1 umol/kg, iv. The class given is ADME, organism-based. The following applies: in vivo. The gist of the method:
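PK was run in Han Wistar rats with an iv dose of 1 μMol/kg and an oral dose of 2.1 μMol/kg. Cl, Vdss, t1/2 and F% were derived.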

Data set [11] is described as follows: Clearance in dog rat at 1 umol/kg, iv. The data set is classed as ADME, organism-based, Canis lupus familiaris. The following applies: in vivo.
Data set [12] in a line: Oral bioavailability in dog at […]. The data set is classed as ADME, organism-based, Canis lupus familiaris. The conditions noted are these: in vivo.
The test system of data set [13] is Mus musculus. Kind of data set: Inhibition of Kit exon 11 deletion (557 to 558 residues) and D816H mutant phosphorylation (unknown origin) transfected in mouse BA/F3 cells allografted in CB17 SCID mouse at 20 mg/kg, po administered as single dose measured after 8 hrs. The class given is functional, organism-based. The gist of the method: (§1)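 A single 20 mg/kg p.o. dose was given to mice carrying exon 11 del/D816H Ba/F3 allografts. Tumor pKIT, pERK and pAKT were measured over a timecourse, with free compound cover tracked in the same study.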

Data set [14] deals with Mus musculus. Kind of data set: Inhibition of Kit exon 11 deletion (557 to 558 residues) and D816H mutant (unknown origin) transfected in mouse BA/F3 cells allografted in CB17 SCID mouse assessed as reduction in AKT phosphorylation at 20 mg/kg, po administered as single dose measured after 24 hrs. The data set is classed as functional, organism-based. The gist of the method: as §1

Data set [15] concerns BaF3. Kind of data set: Antitumor activity against mouse BA/F3 cells expressing Kit exon 11 deletion (557 to 558 residues) and D816H mutant (unknown origin) allografted in CB17 SCID mouse assessed as inhibition of tumor growth at 20 mg/kg, po bid measured on last day of dosing. The class given is functional. The conditions noted are these: read-out: TGI. The method, boiled down: (§2)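 Ba/F3 cells bearing the KIT exon 11 del/D816H or exon 11 del/V654A mutation were grown as allografts in mice. Compounds were given p.o. once (QD) or twice daily (BD), and vehicle was given BD p.o. Tumor growth inhibition and regression (%) were taken on the last day of dosing. p-values were calculated relative to vehicle.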

For data set [16], the system named is BaF3. Kind of data set: Antitumor activity against mouse BA/F3 cells expressing Kit exon 11 deletion (557 to 558 residues) and V654 mutant (unknown origin) allografted in CB17 SCID mouse assessed as inhibition of tumor growth at 2 mg/kg, po bid measured on last day of dosing. The conditions noted are these: read-out: TGI. The data set is classed as functional. The method, boiled down: as §2

Data set [17] has as its system BaF3. Kind of data set: Antitumor activity against mouse BA/F3 cells expressing Kit exon 11 deletion (557 to 558 residues) and V654 mutant (unknown origin) allografted in CB17 SCID mouse assessed as tumor regression at 2 mg/kg, po bid measured on last day of dosing. The class given is functional. The gist of the method: as §2
In data set [18] the target is Vascular endothelial growth factor receptor 2 (Homo sapiens) (UniProt P35968).
Vascular endothelial growth factor receptor 2 (Homo sapiens), sequence (P35968 whole entry): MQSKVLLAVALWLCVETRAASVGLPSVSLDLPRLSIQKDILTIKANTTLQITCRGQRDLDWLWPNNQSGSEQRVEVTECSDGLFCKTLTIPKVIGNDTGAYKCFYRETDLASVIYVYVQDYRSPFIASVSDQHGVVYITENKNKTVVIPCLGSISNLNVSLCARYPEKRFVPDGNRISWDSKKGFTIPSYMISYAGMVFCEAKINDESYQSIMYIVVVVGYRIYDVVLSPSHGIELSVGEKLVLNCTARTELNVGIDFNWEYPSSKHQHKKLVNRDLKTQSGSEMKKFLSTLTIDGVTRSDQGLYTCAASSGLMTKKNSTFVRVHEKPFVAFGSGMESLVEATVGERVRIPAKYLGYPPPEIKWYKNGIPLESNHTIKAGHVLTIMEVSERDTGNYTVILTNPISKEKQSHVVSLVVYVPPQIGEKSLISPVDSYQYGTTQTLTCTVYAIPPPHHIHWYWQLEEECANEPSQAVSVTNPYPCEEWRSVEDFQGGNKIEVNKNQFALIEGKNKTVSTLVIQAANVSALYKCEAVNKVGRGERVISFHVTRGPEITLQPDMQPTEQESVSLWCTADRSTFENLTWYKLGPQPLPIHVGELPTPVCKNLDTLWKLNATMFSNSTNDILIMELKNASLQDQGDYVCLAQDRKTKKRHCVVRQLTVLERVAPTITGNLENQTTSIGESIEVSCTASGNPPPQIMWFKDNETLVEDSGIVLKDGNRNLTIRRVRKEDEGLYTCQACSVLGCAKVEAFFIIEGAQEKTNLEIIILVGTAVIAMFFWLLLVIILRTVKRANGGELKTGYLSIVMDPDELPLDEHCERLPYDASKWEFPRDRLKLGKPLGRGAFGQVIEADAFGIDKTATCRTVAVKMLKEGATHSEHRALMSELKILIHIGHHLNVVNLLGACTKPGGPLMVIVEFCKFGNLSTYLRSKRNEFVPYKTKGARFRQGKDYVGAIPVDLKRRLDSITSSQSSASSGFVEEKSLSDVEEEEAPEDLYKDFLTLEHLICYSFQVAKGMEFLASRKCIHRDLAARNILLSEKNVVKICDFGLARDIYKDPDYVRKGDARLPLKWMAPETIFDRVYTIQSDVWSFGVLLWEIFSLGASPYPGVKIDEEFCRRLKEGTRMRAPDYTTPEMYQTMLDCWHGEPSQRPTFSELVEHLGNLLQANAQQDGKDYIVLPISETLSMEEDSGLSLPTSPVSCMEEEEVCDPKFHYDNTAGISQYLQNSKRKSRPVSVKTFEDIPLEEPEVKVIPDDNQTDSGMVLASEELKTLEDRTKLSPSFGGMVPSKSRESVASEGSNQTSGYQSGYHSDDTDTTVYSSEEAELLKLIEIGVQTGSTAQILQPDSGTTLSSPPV
Data set [19] addresses Mast/stem cell growth factor receptor Kit (Homo sapiens) (UniProt P10721).
Data set [20] shares this target. This is another data set of the same source.
Data set [21] has as its system Mast/stem cell growth factor receptor Kit (Homo sapiens), P10721 [UNDEFINED MUTATION].
For data set [22] the test system is unchanged. The source holds these as a separate data set.
The subject of data set [23] is Mast/stem cell growth factor receptor Kit (Homo sapiens), P10721 [V560D].

Experimental findings from ChEMBL document CHEMBL4196201, “Discovery of N-(4-{[5-Fluoro-7-(2-methoxyethoxy)quinazolin-4-yl]amino}phenyl)-2-[4-(propan-2-yl)-1 H-1,2,3-triazol-1-yl]acetamide (AZD3229), a Potent Pan-KIT Mutant Inhibitor for the Treatment of Gastrointestinal Stromal Tumors” (J Med Chem, 2018) are described below.

The source made the active and inactive calls.

Mast/stem cell growth factor receptor Kit (Homo sapiens), P10721 [UNDEFINED MUTATION], sequence (P10721 whole entry, looked up, change not shown): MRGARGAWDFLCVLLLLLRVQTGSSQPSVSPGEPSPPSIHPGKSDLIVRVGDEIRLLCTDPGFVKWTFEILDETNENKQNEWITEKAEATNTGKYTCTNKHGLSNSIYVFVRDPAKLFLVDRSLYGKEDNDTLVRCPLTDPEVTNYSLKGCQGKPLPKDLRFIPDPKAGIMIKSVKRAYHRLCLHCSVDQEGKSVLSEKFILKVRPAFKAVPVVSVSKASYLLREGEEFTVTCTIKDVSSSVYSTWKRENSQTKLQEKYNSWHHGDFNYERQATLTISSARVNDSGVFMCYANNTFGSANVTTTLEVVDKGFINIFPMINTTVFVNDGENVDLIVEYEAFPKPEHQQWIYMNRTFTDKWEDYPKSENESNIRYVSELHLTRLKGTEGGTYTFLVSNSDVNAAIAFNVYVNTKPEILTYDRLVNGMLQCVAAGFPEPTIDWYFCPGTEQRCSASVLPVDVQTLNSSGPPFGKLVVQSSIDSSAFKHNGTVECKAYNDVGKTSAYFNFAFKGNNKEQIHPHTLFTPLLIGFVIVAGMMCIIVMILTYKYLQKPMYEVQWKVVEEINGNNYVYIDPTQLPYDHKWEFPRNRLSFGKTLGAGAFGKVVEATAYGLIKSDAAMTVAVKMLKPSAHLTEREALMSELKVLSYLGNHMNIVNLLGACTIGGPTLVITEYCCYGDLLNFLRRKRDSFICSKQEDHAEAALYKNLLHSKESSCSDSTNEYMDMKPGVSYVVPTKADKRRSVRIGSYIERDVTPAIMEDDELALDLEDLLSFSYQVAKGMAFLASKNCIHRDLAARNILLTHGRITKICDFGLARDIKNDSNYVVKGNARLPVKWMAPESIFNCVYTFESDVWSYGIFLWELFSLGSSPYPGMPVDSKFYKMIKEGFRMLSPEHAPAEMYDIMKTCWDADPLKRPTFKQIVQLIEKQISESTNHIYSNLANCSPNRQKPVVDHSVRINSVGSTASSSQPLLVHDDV
Mast/stem cell growth factor receptor Kit (Homo sapiens), sequence (P10721 whole entry): as the sequence (P10721 whole entry, looked up, change not shown) above
Mast/stem cell growth factor receptor Kit (Homo sapiens), P10721 [V560D], sequence (P10721 whole entry V560D): as the sequence (P10721 whole entry, looked up, change not shown) above, with V560D counted along it

Broadly, the GI50 is the concentration giving 50% growth inhibition. What is called efflux ratio is the permeability from basolateral to apical divided by that in the opposite direction, in the common usage. The fraction unbound is the share of the substance not bound to proteins or other matrix. The half-life is the time needed for the level to fall by half in the phase considered. Read a low half-life as fast loss. The clearance is the rate of elimination divided by the concentration. A high value points to a high capacity for elimination. One may read the bioavailability as the share of a dose that reaches the circulation, judged against a reference dose that is usually intravenous. As for `COCCOc1cc(F)c2c(Nc3ccc(NC(=O)Cn4cc(C(C)C)nn4)cc3)ncnc2c1`, the GI50 at 72 h in data set [1] was > 10000 nM. Further, the efflux ratio at 10 µM in [2] was determined as 2.6. Besides, the values for the fraction unbound in data set [3], in data set [4] and in data set [5] were 0.022, 0.068 and 0.035, respectively. The hepatocyte CLint in data set [6] and in data set [7] was < 1 µL/min/1e6 cells each time. Moreover, the Vd in [8] was 0.7 L/kg. This compound had a half-life in data set [9] of 2 h. The clearance in data set [10] came out at 8 mL/min/kg; in data set [11] it was 2 mL/min/kg. This compound yielded a bioavailability in data set [12] of 69%. The inhibition entry in data set [13] and in [14] was “Active” each time. Besides, the inhibition in vivo at 20 mg/kg in data set [15] is > 100%. Further, in data set [16], the inhibition in vivo at 2 mg/kg is > 100%. Also, the Activity in [17] was determined as 44%. Further, the GI50 in data set [18] is 1380 nM; in data set [19], 2 nM; in data set [20], 22 nM; in [21] it was 3 nM; in [22], 3 nM; in data set [23], 1 nM.
